Data: ChEMBL document CHEMBL3112447, “Discovery of 1-methyl-1H-imidazole derivatives as potent Jak2 inhibitors” (J Med Chem, 2014)

Tests used:
[1] = biological target: Tyrosine-protein kinase JAK2 (Homo sapiens, UniProt O60674); assay: Inhibition of Jak2 (unknown origin)
[2] = biological target: T1, Tyrosine-protein kinase JAK3 (Homo sapiens, UniProt P52333); assay: Inhibition of Jak3 (unknown origin)
T1 sequence (P52333 whole entry): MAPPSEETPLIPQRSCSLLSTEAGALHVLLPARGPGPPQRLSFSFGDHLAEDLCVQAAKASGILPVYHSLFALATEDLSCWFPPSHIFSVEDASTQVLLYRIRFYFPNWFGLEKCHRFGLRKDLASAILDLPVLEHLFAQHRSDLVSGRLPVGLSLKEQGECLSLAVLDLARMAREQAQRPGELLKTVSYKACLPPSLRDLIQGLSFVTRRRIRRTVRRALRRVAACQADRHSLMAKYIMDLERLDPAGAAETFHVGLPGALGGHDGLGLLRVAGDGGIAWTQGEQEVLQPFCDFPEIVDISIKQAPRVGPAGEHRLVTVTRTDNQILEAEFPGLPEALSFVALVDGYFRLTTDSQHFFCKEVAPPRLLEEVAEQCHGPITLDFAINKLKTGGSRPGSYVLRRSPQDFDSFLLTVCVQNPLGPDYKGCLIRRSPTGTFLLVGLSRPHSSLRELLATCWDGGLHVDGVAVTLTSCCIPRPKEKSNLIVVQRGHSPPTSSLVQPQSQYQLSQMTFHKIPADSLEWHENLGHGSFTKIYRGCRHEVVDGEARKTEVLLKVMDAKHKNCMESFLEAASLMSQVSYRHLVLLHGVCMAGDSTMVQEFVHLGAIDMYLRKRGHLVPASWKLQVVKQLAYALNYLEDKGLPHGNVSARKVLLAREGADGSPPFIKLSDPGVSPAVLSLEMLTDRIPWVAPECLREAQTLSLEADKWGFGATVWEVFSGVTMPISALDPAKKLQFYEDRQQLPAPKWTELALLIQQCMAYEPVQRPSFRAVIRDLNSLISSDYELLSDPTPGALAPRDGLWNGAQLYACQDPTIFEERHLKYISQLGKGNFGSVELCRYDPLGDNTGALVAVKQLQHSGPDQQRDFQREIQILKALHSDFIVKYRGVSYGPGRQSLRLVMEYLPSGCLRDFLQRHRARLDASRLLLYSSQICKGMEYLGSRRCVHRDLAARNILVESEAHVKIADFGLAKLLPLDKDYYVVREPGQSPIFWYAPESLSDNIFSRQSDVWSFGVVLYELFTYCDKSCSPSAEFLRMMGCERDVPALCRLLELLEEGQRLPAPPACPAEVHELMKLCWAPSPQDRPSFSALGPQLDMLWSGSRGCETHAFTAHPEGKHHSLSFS

[3] = Cytotoxicity against mouse BA/F3 cells expressing TEL-Jak2 after 72 hrs by MTS assay; assay type: functional; settings: BaF3, 72 h
How it was run: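 BaF3 TEL-Jak2 cells. Growth inhibition measured by MTS tetrazolium colorimetric read-out and reported as GI50.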

[4] = biological target: Tyrosine-protein kinase JAK1 (Homo sapiens, UniProt P23458); assay: Inhibition of Jak1 (unknown origin)
[5] = Half life in Wistar rat at 10 mg/kg, po and 3 mg/kg, iv; assay type: ADME, organism-based; settings: in vivo
How it was run: (§1)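 Rat pharmacokinetics. Oral dose 10 mg/kg in 0.1% HPMC. IV dose 3 mg/kg in 40% DMA/40% PEG/20% saline. Clearance, half-life, Vdss and oral bioavailability derived from the plasma profiles.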

[6] = Clearance in Wistar rat at 10 mg/kg, po and 3 mg/kg, iv; assay type: ADME, organism-based; settings: in vivo; how it was run: as §1
[7] = Volume of distribution at steady state in Wistar rat at 10 mg/kg, po and 3 mg/kg, iv; assay type: ADME, organism-based; settings: in vivo, read-out: Vdss; how it was run: as §1
[8] = Half life in beagle dog at 10 mg/kg, po; assay type: ADME, organism-based, Canis lupus familiaris; set-up: dose 10 mg/kg, route oral; settings: in vivo
How it was run: (§2)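 Male beagle dogs. Oral dose 10 mg/kg in 0.1% HPMC, pH 2. IV dose 2.5 mg/kg in 20% TEG/D5W. […] Clearance, Vdss, half-life and oral bioavailability (F%) derived from the plasma profiles.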

Canis familiaris [9] = assay: AUC (0 to 12 hrs) in beagle dog at 10 mg/kg, po; assay type: ADME, organism-based, Canis lupus familiaris, Plasma; set-up: time < 12 hr, dose 10 mg/kg, route oral; settings: in vivo; how it was run: as §2
[10] = Volume of distribution at steady state in beagle dog at 2.5 mg/kg, iv; assay type: ADME, organism-based, Canis lupus familiaris; set-up: dose 2.5 mg/kg, route intravenous; settings: in vivo, read-out: Vdss; how it was run: as §2
Canis familiaris [11] = assay: Oral bioavailability in beagle dog at 10 mg/kg; assay type: ADME, organism-based, Canis lupus familiaris; settings: in vivo; how it was run: as §2
[12] = Half life in beagle dog at 2.5 mg/kg, iv; assay type: ADME, organism-based, Canis lupus familiaris; set-up: dose 2.5 mg/kg, route intravenous; settings: in vivo; how it was run: as §2
[13] = Oral bioavailability in Wistar rat at 10 mg/kg; assay type: ADME, organism-based; settings: in vivo; how it was run: as §1

Sequence of Tyrosine-protein kinase JAK1 (P23458 whole entry): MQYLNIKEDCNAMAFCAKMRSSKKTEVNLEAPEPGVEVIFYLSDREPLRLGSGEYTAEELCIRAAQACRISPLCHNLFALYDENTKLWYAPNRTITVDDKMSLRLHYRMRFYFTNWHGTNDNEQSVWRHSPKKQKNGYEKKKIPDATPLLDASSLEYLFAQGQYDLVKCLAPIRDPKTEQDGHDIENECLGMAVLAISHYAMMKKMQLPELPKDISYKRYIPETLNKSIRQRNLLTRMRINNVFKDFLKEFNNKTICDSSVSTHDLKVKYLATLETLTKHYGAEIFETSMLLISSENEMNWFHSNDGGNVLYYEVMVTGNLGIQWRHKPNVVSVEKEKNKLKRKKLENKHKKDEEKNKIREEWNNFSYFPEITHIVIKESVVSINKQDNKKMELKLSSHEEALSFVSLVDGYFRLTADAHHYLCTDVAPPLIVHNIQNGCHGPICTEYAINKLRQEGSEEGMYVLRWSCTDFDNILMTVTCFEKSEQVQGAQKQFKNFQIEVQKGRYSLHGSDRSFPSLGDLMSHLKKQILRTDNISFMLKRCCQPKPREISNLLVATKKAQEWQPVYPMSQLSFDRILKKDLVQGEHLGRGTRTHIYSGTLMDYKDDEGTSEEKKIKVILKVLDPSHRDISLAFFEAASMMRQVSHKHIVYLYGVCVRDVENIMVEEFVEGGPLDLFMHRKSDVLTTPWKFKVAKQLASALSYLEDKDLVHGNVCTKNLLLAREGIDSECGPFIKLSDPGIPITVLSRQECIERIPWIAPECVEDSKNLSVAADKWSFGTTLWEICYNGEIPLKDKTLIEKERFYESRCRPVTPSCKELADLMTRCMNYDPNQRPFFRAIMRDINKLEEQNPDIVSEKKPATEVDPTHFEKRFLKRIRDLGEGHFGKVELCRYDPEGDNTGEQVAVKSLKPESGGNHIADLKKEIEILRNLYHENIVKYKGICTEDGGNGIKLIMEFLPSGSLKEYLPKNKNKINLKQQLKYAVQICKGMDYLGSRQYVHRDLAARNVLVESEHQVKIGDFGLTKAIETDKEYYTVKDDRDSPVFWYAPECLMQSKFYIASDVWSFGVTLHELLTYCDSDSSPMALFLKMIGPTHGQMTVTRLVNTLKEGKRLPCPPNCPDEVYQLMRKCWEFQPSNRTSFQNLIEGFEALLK
Sequence of Tyrosine-protein kinase JAK2 (O60674 whole entry): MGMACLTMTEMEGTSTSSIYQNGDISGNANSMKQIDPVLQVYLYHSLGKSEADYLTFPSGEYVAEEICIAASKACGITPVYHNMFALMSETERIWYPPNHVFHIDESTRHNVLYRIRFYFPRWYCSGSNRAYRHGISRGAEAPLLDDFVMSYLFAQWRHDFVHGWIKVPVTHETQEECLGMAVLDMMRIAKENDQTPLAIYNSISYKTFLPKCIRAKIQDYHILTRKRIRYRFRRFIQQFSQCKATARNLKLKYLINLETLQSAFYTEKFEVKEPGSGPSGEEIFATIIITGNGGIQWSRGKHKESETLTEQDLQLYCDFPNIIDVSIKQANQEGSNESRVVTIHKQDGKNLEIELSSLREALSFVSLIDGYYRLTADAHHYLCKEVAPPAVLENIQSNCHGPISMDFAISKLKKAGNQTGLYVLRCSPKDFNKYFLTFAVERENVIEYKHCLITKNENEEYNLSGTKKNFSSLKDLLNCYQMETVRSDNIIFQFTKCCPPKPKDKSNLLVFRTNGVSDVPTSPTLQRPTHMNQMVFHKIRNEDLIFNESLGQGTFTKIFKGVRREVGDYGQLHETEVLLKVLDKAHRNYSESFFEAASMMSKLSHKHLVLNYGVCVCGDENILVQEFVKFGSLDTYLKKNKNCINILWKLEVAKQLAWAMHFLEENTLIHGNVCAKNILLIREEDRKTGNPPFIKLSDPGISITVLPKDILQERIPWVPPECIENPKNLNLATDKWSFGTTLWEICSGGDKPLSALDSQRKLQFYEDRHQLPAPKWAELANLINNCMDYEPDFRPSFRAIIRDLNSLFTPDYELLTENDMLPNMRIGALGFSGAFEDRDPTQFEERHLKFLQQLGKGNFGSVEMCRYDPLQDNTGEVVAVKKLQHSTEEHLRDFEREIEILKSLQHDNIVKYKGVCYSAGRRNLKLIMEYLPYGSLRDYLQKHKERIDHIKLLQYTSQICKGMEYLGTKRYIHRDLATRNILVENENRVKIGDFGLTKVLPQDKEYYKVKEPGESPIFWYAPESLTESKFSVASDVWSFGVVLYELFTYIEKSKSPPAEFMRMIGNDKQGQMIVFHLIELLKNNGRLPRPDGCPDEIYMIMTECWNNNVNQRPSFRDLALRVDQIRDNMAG

Row | Compound | IC50 [1] [µM] | IC50 [2] [µM] | GI50 [3] [µM] | IC50 [4] [µM] | also measured
1 | CC(Nc1nc(Nc2cn(C)cn2)c2ccc(Cl)nc2n1)c1ncc(F)cn1 (racemic) | < 0.003 | > 30 | 0.028 | – | –
2 | C[C@H](Nc1nc(Nc2cn(C)cn2)c2ccn(C3CC3)c2n1)c1ncc(F)cn1 | 0.027 | 2.46 | 0.056 | 0.029 | –
3 | CC(Nc1nc(Nc2cn(C)cn2)c2cn[nH]c2n1)c1ncc(F)cn1 (racemic) | 0.05 | 4.62 | 0.11 | 0.022 | –
4 | Cc1csc2c(Nc3cn(C)cn3)nc(N[C@@H](C)c3ncc(F)cn3)nc12 | – | 3.93 | 0.037 | – | half-life [5]: 0.64 h; clearance [6]: 2.64 L/h/kg; Vd [7]: 1.2 L/kg
5 | C[C@H](Nc1nc(Nc2cn(C)cn2)c2cnn(C)c2n1)c1ncc(F)cn1 | 0.015 | 1.44 | 0.026 | 0.016 | half-life [8]: 7.7 h; AUC (Canis familiaris [9]): 49 µM·h; Vd [10]: 2.1 L/kg; F (Canis familiaris [11]): 139%; half-life [12]: 6.2 h; half-life [5]: 1.3 h; clearance [6]: 1.5 L/h/kg; bioavailability [13]: 90%; Vd [7]: 1.8 L/kg
6 | C[C@H](Nc1nc(Nc2cn(C)cn2)c2nccnc2n1)c1ncc(F)cn1 | 0.8 | > 30 | 0.53 | 1.5 | –
7 | C[C@H](Nc1nc(Nc2cn(C)cn2)c2ccncc2n1)c1ncc(F)cn1 | 0.012 | 1.82 | 0.025 | 0.028 | –
8 | C[C@H](Nc1nc(Nc2cn(C)cn2)c2ccn(C)c2n1)c1ncc(F)cn1 | 0.027 | 7.56 | 0.034 | 0.024 | –
9 | CC(Nc1nc(Nc2cn(C)cn2)c2[nH]ccc2n1)c1ncc(F)cn1 (racemic) | < 0.003 | 5.88 | 0.099 | – | –
10 | C[C@H](Nc1nc(Nc2cn(C)cn2)c2ccccc2n1)c1ncc(F)cn1 | 0.003 | 14.8 | 0.034 | – | –
11 | COc1ccc2c(Nc3cn(C)cn3)nc(NC(C)c3ncc(F)cn3)nc2c1 (racemic) | 0.024 | 13.2 | 0.034 | – | half-life [5]: 0.98 h; clearance [6]: 6.6 L/h/kg; Vd [7]: 6 L/kg
12 | C[C@H](Nc1nc(Nc2cn(C)cn2)c2cc(F)cnc2n1)c1ncc(F)cn1 | 0.49 | 30 | 3.1 | – | –
13 | COc1ccc2nc(NC(C)c3ncc(F)cn3)nc(Nc3cn(C)cn3)c2c1 (racemic) | 0.67 | > 30 | 3 | – | –
14 | CC(Nc1nc(Nc2cn(C)cn2)c2cccnc2n1)c1ncc(F)cn1 (racemic) | 0.033 | 3.78 | 0.04 | 0.131 | half-life [5]: 0.92 h; clearance [6]: 6 L/h/kg; Vd [7]: 2.5 L/kg
15 | C[C@H](Nc1ncc(Cl)c(Nc2cn(C)cn2)n1)c1ncc(F)cn1 | 0.12 | – | 0.27 | – | –
